According to ChEMBL document CHEMBL3352392, “Identification of novel thiadiazoloacrylamide analogues as inhibitors of dengue-2 virus NS2B/NS3 protease” (Bioorg Med Chem, 2014):
Activity calls are given as the source filed them. No cut-off for these calls is given here.

Key:
[1] = molecular target: Genome polyprotein (dengue virus type 2) (UniProt P12823); assay: Inhibition of Dengue virus 2 NS2B/NS3 protease using Bz-Nle-Lys-Arg-Arg-AMC as substrate preincubated at 20 uM for 30 mins before substrate addition by fluorescence assay
Outline: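 E. coli BL21-expressed DENV2 NS2B-NS3pro, 200 nM, with compound at 20 µM in 50 mM Tris-HCl pH 8.5, 10 mM NaCl, 20% glycerol, 1 mM CHAPS, 37 °C for 30 min. Bz-Nle-Lys-Arg-Arg-AMC added to start. Fluorescence read every 10 s for 5 min (ex 380/em 460 nm). Inhibition rate from maximum reaction rate with versus without compound. Aprotinin 1 µM as positive control.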

Genome polyprotein [2] = molecular target: T1, Genome polyprotein (dengue virus type 2, UniProt P12823); assay: Inhibition of Dengue virus 2 NS2B/NS3 protease using Bz-Nle-Lys-Arg-Arg-AMC as substrate preincubated for 30 mins before substrate addition by fluorescence assay
Outline: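 Purified DENV2 NS2B-NS3pro (200 nM; E. coli BL21) mixed with compound at eleven levels, 0.1 nM–200 µM, in pH 8.5 Tris-HCl buffer with 10 mM NaCl, 20% glycerol, 1 mM CHAPS. Preincubated 30 min at 37 °C, then Bz-Nle-Lys-Arg-Arg-AMC added. AMC fluorescence (380/460 nm) followed every 10 s over 5 min. IC50 from the concentration series.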

Genome polyprotein [3] = molecular target: T1, Genome polyprotein; assay: (§1) Binding affinity to Dengue virus 2 NS2B/NS3 protease by SPR assay
Outline: (§2)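 DENV2 NS2B/NS3pro purified from E. coli BL21 and amine-coupled onto a CM5 chip in 10 mM sodium acetate, pH 3.95. Compounds serially diluted in HBS (0.01 M HEPES, 0.15 M NaCl, 3 mM EDTA, 0.005% P20, pH 7.4). Biacore 3000 SPR gave the equilibrium KD.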

[4] = molecular target: Genome polyprotein (dengue virus type 2) (UniProt P12823); assay: as §1; outline: as §2

Row | Structure (SMILES) | inhibition [1] [%] | IC50 (Genome polyprotein [2]) [µM] | Kd (Genome polyprotein [3]) [µM] | Activity [4]
1 | N#C/C(=C\c1cn(Cc2ccc(C(F)(F)F)cc2C(F)(F)F)c2ccccc12)C(=O)Nc1nnc(SCc2ccccc2)s1 | 54.1 | – | – | –
2 | N#C/C(=C\c1cn(Cc2ccccc2)c2ccccc12)C(=O)Nc1nnc(C(F)(F)F)s1 | 76 | 10.1 | 9.27 | –
3 | N#C/C(=C\c1cn(Cc2ccc(F)cc2)c2ccccc12)C(=O)Nc1nnc(SCc2ccccc2)s1 | 86.5 | 2.24 | 2.07 | –
4 | N=C1/C(=C/c2cn(Cc3ccccc3)c3ccccc23)C(=O)N=C2SC(SCc3ccccc3)=NN12 | 72 | 6.09 | – | –
5 | N#C/C(=C\c1cn(Cc2ccccc2C#N)c2ccccc12)C(=O)Nc1nnc(SCc2ccccc2)s1 | 85.8 | 2.86 | – | –
6 | Cc1ccccc1CSc1nnc(NC(=O)/C(C#N)=C/c2cn(Cc3ccccc3)c3ccccc23)s1 | 69.4 | – | – | –
7 | N#C/C(=C\c1cn(Cc2ccccc2)c2ccccc12)C(=O)Nc1nnc(SCc2ccc(Cl)cc2)s1 | 63.4 | – | – | –
8 | COc1ccc(CSc2nnc(NC(=O)/C(C#N)=C/c3cn(Cc4ccccc4)c4ccccc34)s2)cc1 | 76.3 | 3.44 | – | –
9 | N#C/C(=C\c1cn(Cc2ccc(C(F)(F)F)cc2)c2ccccc12)C(=O)Nc1nnc(SCc2ccccc2)s1 | 45.9 | – | – | –
10 | N#C/C(=C\c1cn(Cc2ccccc2)c2ccccc12)C(=O)Nc1nnc(SCc2ccc(F)cc2)s1 | 83.4 | 3.72 | – | –
11 | N#C/C(=C\c1cn(Cc2ccccc2)c2ccccc12)C(=O)Nc1nnc(SCc2cccc3ccccc23)s1 | 50 | – | – | –

Continued, values first:

Row | inhibition [1] [%] | IC50 (Genome polyprotein [2]) [µM] | Kd (Genome polyprotein [3]) [µM] | Activity [4] | Structure (SMILES)
12 | 65.8 | – | – | – | N#C/C(=C\c1cn(Cc2ccccc2)c2ccccc12)C(=O)Nc1nnc(SCc2ccc(Br)cc2)s1
13 | 88.9 | 3.58 | – | – | N#C/C(=C\c1cn(Cc2ccccc2F)c2ccccc12)C(=O)Nc1nnc(SCc2ccccc2)s1
14 | 63.5 | – | – | – | N#C/C(=C\c1cn(Cc2ccccc2)c2ccccc12)C(=O)Nc1nnc(SCc2ccccc2Cl)s1
15 | 79 | 4.44 | 3.59 | – | N#C/C(=C\c1cn(Cc2ccccc2)c2ccccc12)C(=O)Nc1nnc(SCc2ccccc2)s1
16 | – | – | – | inactive | O=C(/C=C/c1cn(Cc2ccccc2)c2ccccc12)Nc1nnc(C(F)(F)F)s1
